Results published in ChEMBL document CHEMBL4428062, “Human Toll-like Receptor (TLR) 8-Specific Agonistic Activity in Substituted Pyrimidine-2,4-diamines” (J Med Chem, 2016).
pEC50: −log10 of the molar value. The source made the active and inactive calls. The calls are words filed in the database; no cut-off is given here.

Tests used:
Type in all cases: cell-based
[1] = target: T1, Toll-like receptor 8 (Homo sapiens) (UniProt Q9NR97); test: Agonist activity at human TLR8 expressed in HEK293 cells assessed as induction of NF-kappaB activity at 100 uM by secreted alkaline phosphatase reporter gene assay
T1 sequence (whole entry): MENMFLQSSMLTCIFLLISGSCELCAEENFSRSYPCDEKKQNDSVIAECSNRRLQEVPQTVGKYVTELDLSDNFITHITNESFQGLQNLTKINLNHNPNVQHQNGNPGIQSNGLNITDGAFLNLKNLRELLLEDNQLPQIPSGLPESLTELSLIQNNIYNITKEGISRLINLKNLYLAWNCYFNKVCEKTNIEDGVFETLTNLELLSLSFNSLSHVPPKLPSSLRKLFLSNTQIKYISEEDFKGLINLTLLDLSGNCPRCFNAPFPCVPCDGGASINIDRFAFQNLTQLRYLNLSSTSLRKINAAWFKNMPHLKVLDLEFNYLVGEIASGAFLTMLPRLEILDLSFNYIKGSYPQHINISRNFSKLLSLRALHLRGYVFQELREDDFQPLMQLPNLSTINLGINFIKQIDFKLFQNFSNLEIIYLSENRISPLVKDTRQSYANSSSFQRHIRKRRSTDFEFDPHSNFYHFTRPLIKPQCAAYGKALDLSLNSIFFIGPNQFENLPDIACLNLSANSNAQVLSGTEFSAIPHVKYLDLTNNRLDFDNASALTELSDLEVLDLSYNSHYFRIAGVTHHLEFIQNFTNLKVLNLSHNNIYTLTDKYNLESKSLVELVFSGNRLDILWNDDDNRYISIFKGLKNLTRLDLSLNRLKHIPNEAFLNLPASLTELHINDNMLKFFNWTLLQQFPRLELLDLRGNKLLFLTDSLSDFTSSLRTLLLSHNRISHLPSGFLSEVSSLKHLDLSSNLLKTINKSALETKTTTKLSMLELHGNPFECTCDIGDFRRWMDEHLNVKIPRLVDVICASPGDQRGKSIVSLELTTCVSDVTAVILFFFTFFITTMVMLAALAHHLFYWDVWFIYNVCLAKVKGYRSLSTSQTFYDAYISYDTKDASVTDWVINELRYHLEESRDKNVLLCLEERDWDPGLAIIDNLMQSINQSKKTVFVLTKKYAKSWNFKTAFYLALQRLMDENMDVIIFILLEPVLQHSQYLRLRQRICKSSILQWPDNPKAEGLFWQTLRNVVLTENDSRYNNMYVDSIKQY
Summary of the method: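 TLR8 reporter HEK293 cells carrying an NF-κB/AP-1-inducible secreted alkaline phosphatase were exposed to stimuli, with 100 µM as the top concentration tested. sAP released into the supernatant was read at 620 nm with a chromogenic substrate. Samples were run in quadruplicate.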

[2] = target: Toll-like receptor 3 (Homo sapiens) (UniProt O15455); test: Agonist activity at human TLR3 expressed in HEK293 cells assessed as induction of NF-kappaB activity by secreted alkaline phosphatase reporter gene assay
Sequence of Toll-like receptor 3 (Homo sapiens) (O15455 whole entry): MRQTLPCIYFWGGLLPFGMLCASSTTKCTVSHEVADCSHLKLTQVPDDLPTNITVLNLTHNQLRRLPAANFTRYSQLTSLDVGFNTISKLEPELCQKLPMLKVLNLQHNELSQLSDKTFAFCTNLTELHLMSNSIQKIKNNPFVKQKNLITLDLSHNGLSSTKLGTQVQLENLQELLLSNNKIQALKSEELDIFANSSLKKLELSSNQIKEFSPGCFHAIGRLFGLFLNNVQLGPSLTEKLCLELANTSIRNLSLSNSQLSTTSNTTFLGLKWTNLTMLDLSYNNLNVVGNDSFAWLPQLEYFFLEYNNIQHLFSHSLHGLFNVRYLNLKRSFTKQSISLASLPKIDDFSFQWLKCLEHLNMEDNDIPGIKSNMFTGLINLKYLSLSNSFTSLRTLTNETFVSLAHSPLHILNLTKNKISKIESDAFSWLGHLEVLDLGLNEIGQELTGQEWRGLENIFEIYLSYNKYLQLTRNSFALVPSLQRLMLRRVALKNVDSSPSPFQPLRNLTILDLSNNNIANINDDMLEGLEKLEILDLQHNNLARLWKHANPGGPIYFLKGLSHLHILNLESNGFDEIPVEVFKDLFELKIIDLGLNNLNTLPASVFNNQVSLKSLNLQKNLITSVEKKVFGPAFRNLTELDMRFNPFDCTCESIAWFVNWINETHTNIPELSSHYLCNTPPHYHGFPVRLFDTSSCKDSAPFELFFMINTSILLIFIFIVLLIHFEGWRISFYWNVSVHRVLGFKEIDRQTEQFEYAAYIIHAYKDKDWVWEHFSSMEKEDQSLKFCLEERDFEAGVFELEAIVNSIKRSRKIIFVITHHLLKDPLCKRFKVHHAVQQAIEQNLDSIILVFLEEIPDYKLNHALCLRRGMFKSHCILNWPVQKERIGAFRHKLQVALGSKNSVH
Summary of the method: (§1)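 HEK293 reporter lines stably co-transfected with the respective human TLR and an NF-κB/AP-1-driven secreted alkaline phosphatase gene, kept in selection medium. About 10^5 cells/ml were incubated with graded concentrations of stimuli. Supernatant sAP was read spectrophotometrically at 620 nm using a chromogenic substrate in detection medium. EC50 was taken as the arithmetic mean of quadruplicate samples.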

[3] = target: Toll-like receptor 5 (Homo sapiens) (UniProt O60602); test: Agonist activity at human TLR5 expressed in HEK293 cells assessed as induction of NF-kappaB activity by secreted alkaline phosphatase reporter gene assay; summary of the method: as §1
Sequence of Toll-like receptor 5 (Homo sapiens) (O60602 whole entry): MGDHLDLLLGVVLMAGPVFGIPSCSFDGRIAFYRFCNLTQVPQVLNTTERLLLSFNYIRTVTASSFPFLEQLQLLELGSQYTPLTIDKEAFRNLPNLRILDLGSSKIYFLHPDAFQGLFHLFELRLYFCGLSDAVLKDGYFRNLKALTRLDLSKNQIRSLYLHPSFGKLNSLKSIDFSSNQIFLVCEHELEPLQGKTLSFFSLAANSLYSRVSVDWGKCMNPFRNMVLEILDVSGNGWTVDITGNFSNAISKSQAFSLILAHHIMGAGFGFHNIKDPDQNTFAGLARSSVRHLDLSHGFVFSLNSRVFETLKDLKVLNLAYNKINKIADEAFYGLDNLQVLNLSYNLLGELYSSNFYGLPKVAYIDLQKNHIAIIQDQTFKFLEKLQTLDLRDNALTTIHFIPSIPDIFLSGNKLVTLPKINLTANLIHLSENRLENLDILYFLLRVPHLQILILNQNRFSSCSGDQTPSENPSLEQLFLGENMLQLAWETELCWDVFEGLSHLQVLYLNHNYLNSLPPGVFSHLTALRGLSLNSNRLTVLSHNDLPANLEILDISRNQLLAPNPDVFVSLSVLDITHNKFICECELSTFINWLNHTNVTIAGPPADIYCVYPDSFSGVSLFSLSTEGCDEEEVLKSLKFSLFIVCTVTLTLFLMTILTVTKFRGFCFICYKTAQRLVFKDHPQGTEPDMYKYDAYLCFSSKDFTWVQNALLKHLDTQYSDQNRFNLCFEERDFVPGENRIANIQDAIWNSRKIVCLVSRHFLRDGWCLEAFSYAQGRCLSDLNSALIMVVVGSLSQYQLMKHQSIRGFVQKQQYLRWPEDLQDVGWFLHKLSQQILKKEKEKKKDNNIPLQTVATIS

[4] = target: Toll-like receptor 4 (Homo sapiens) (UniProt O00206); test: Agonist activity at human TLR4 expressed in HEK293 cells assessed as induction of NF-kappaB activity by secreted alkaline phosphatase reporter gene assay; summary of the method: as §1
Sequence of Toll-like receptor 4 (Homo sapiens) (O00206 whole entry): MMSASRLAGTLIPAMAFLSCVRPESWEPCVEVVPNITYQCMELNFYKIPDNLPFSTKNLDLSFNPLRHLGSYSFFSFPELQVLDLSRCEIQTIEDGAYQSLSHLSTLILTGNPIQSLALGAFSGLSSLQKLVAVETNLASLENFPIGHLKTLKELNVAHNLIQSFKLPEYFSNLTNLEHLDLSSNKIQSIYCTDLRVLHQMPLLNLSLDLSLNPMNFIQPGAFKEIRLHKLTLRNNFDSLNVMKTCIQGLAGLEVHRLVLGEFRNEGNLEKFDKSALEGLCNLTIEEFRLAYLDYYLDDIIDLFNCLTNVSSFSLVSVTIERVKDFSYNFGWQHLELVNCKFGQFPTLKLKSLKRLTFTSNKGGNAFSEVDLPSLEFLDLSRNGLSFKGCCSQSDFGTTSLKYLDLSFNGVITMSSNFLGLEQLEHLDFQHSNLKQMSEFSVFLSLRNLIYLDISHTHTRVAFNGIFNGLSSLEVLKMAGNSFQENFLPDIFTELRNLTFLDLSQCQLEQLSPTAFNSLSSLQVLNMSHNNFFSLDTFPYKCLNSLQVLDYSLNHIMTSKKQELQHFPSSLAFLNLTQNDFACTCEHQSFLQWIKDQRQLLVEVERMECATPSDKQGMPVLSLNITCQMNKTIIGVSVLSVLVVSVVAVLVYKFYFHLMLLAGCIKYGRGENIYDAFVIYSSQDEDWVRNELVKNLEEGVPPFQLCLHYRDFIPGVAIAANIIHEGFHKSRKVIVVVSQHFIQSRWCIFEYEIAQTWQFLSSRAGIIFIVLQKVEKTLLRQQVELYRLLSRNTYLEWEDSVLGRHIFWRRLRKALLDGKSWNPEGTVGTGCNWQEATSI

[5] = target: T2, Toll-like receptor 9 (Homo sapiens) (UniProt Q9NR96); test: Agonist activity at human TLR9 expressed in HEK293 cells assessed as induction of NF-kappaB activity by secreted alkaline phosphatase reporter gene assay; summary of the method: as §1
T2 sequence (whole entry): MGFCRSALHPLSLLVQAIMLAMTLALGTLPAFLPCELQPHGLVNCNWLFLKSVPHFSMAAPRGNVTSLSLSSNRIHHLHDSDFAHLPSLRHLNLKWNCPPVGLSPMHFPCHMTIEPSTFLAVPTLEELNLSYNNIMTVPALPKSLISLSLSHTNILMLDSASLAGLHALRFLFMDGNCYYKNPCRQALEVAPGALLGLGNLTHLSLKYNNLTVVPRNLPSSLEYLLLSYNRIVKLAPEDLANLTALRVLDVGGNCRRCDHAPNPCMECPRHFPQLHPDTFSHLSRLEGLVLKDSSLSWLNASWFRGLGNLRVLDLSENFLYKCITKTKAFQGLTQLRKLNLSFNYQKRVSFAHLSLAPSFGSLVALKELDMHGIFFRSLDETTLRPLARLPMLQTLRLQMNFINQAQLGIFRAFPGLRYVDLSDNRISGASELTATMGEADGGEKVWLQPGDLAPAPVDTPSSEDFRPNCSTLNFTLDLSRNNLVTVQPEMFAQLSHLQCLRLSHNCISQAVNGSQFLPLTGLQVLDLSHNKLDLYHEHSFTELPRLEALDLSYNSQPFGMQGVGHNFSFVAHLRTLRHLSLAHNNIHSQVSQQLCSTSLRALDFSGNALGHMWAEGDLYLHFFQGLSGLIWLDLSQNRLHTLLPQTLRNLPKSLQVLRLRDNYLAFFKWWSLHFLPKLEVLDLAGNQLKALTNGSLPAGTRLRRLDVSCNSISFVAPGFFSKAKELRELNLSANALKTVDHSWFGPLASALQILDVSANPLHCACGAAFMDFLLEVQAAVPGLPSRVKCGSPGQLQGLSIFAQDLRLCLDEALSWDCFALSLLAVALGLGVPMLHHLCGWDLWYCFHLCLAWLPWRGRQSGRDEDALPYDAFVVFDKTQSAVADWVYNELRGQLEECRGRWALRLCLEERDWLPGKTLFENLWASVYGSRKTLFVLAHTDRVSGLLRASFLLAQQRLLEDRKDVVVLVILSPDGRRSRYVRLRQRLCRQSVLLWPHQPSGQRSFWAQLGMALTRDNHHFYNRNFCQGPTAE

[6] = target: Toll-like receptor 2 (Homo sapiens) (UniProt O60603); test: Agonist activity at human TLR2 expressed in HEK293 cells assessed as induction of NF-kappaB activity by secreted alkaline phosphatase reporter gene assay; summary of the method: as §1
Sequence of Toll-like receptor 2 (Homo sapiens) (O60603 whole entry): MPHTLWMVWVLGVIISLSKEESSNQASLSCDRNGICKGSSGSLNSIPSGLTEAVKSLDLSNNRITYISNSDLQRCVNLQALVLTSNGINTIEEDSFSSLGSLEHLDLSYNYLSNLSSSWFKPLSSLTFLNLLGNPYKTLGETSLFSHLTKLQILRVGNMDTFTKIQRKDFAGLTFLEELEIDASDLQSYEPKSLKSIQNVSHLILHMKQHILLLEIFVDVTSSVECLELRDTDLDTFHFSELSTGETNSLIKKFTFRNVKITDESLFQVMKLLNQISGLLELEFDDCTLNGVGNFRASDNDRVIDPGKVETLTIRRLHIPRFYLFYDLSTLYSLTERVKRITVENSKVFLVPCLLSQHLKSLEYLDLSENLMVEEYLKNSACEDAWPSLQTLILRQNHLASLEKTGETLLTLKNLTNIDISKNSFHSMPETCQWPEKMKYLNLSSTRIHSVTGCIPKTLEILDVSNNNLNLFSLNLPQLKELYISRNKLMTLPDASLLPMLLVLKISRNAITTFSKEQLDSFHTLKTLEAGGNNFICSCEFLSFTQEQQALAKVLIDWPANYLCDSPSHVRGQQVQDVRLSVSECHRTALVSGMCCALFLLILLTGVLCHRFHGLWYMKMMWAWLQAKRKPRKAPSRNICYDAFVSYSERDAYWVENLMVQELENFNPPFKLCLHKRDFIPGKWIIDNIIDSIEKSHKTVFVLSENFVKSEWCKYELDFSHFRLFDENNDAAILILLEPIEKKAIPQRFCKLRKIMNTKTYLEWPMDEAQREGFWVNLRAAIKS

[7] = target: T3, Toll-like receptor 7 (Homo sapiens) (UniProt Q9NYK1); test: Agonist activity at human TLR7 expressed in HEK293 cells assessed as induction of NF-kappaB activity by secreted alkaline phosphatase reporter gene assay; summary of the method: as §1
T3 sequence (whole entry): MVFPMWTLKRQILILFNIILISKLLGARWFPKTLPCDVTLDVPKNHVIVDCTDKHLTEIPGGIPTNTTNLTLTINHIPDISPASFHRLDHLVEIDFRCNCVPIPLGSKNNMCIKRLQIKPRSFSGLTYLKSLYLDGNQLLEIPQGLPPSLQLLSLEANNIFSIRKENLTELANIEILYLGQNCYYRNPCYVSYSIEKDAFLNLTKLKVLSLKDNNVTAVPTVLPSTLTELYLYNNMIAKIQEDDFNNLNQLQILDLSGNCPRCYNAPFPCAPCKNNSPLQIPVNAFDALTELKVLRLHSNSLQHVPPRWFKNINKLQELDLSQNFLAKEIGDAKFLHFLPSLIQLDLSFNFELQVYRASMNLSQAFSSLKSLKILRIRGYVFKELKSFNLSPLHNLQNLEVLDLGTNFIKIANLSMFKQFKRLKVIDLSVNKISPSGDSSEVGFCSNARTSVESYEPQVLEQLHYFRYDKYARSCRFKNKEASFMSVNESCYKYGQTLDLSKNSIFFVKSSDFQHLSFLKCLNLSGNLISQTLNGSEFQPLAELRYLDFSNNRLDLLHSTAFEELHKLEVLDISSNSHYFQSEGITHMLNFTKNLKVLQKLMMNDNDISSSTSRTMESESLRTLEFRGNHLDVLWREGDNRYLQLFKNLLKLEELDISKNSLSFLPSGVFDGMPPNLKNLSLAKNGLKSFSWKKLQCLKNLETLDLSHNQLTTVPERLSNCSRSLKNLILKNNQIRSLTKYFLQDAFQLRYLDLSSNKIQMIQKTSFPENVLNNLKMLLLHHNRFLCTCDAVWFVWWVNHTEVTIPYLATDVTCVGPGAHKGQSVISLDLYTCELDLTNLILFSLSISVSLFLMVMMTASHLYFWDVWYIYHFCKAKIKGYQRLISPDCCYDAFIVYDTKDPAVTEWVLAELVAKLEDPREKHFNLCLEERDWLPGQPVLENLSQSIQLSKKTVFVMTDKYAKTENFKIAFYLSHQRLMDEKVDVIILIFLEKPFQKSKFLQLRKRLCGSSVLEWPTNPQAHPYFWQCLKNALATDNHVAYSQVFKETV

Toll-like receptor 8 = target: T4, Toll-like receptor 8 (Homo sapiens, UniProt Q9NR97); test: Agonist activity at human TLR8 expressed in HEK293 cells assessed as induction of NF-kappaB activity by secreted alkaline phosphatase reporter gene assay; summary of the method: as §1
T4 sequence (Q9NR97 whole entry): T1 sequence (whole entry)

SMILES: CCCNc1nc(N)nc(C)c1I
- Activity [1]: inactive

SMILES: CCCCNc1cc(OC)nc(N)n1
- Activity [1]: inactive

SMILES: CCCCNc1nc(N)nc(C)c1CCCN
- Activity [2]: inactive
- Activity [3]: inactive
- Activity [4]: inactive
- Activity [5]: inactive
- Activity [6]: inactive
- Activity [7]: inactive

SMILES: CCCCN(Cc1ccccc1)c1nc(N)nc(C)c1I
- Activity [1]: inactive

SMILES: CCCCNc1cc(C)nc(N)n1
- Activity [2]: inactive
- Activity [3]: inactive
- Activity [4]: inactive
- Activity [5]: inactive
- Activity [6]: inactive
- Activity [7]: inactive

SMILES: CCCCSc1nc(N)nc(C)c1I
- Activity [1]: inactive

SMILES: CCCC#Cc1cc(C)nc(N)n1
- Activity [1]: inactive

SMILES: CCCCNc1nc(N)nc(C)c1Cc1ccccc1
- pEC50 (Toll-like receptor 8): 5.92

SMILES: CCCCNc1nc(N)nc(-c2ccccc2)c1CCCN
- Activity [1]: inactive

SMILES: CCCCN(C)c1nc(N)nc(C)c1I
- Activity [1]: inactive

SMILES: CCCCNc1cc(N)nc(N)n1
- Activity [1]: inactive

SMILES: CCCCNc1nc(N)nc(Cl)c1I
- Activity [1]: inactive

SMILES: CCCCNc1nc(N)nc(C)c1F
- pEC50 (Toll-like receptor 8): 4.47

SMILES: CCCCCCNc1nc(N)nc(C)c1I
- Activity [1]: inactive

SMILES: CCCCNc1cc(Cl)nc(N)n1
- Activity [1]: inactive

SMILES: CCCCNc1nc(N)ncc1I
- Activity [1]: inactive

SMILES: CCCCNc1nc(N)nc(N)c1I
- Activity [1]: inactive

SMILES: CCCCNc1nc(N)nc(C)c1CCCCCN
- pEC50 (Toll-like receptor 8): 6.52

SMILES: CCCCOc1nc(N)nc(C)c1I
- Activity [1]: inactive

SMILES: CCCCNc1nc(N)nc(C)c1Br
- pEC50 (Toll-like receptor 8): 5.07

SMILES: CCCCCNc1nc(N)nc(C)c1I
- pEC50 (Toll-like receptor 8): 5.43

SMILES: CCCCNc1nc(N)nc(OC)c1I
- Activity [1]: inactive

SMILES: CCCCNc1nc(N)nc(C)c1Cl
- pEC50 (Toll-like receptor 8): 4.70

SMILES: CCCCCc1cc(C)nc(N)n1
- Activity [1]: inactive

SMILES: CCCCNc1nc(N)nc(-c2ccccc2)c1I
- Activity [1]: inactive

SMILES: CCCCCc1nc(N)nc(C)c1I
- Activity [1]: inactive
